Data taken from the RNAGym collection of RNA variant scans (doi:10.1126/science.aae0568).
Variants at the floor of the assay were thinned out.

B1: tRNA (parent)
chain: GUUCCGUUGGCGUAAUGGUAACGCGUCUCCCUCCUAAGGAGAAGACUGCGGGUUCGAGUCCCGUACGGAACG

Variants of: B1
Assay: yeast fitness relative to wild type (ratio to wild type); higher = fitter; tRNA-Arg(CCU), competitive growth, 37 C, YPD
Procedure, shortened: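 Changes in genotype frequencies gave Darwinian fitness relative to wild type. Frequencies were read by 100-nucleotide paired-end sequencing of gene amplicons before and after pooled Saccharomyces cerevisiae strains, carrying tRNA-Arg(CCU) gene variants at the native locus, were competed in YPD at 37°C for 24 hours in six replicates. A genotype was kept only with ≥ 100 starting reads, and estimates < 0.5 were set to 0.5.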
For G6A C33G A43U, the yeast fitness was 0.574. G6A G10C A15U A70G gave a yeast fitness of at most 0.5. In the case of G6A G44A C61G, the yeast fitness is reported as at most 0.5. With G6A G18C A37C C60A U64A the yeast fitness was at most 0.5. In the case of G6A C34G A37G A57G A70C, the yeast fitness is reported as at most 0.5. Variant G6A C24U C61A has a yeast fitness of at most 0.5. G6A G48A A65C showed a yeast fitness of 0.541. Variant G6A C30U C62A has a yeast fitness of at most 0.5. G6A C24U G63A gave a yeast fitness of 0.674. Work on G6A C46G G51A G52C C62G C66U yielded a yeast fitness of at most 0.5. G6A G12C C34U A70U gave a yeast fitness of 0.671. In the case of G6A G25C, the yeast fitness is reported as 0.866. With G6A G39A G41A A65G the yeast fitness was 0.613. With G6A G9A C11G C24G U32A G52C the yeast fitness was at most 0.5. In the case of G6A C22U C33U A36U A43C C60U C61G A70G, the yeast fitness is reported as at most 0.5. G6A G10C C34U C46U showed a yeast fitness of at most 0.5. G6A G18A A36C U47G gave a yeast fitness of at most 0.5. Variant G6A G50A A65U has a yeast fitness of at most 0.5. In the case of G6A C27A C30U G41C A43U C49A G63U, the yeast fitness is reported as 0.54. In the case of G6A C49U A57C A65C A70C, the yeast fitness is reported as at most 0.5. G6A C11G C24U showed a yeast fitness of at most 0.5. Work on G6A G39A G52C C55G yielded a yeast fitness of at most 0.5. G6A C33G C34G A43U C61A showed a yeast fitness of at most 0.5. Variant G6A C24U C61G C66U A70G has a yeast fitness of at most 0.5. In the case of G6A G23U C24G U35A G48C, the yeast fitness is reported as at most 0.5. G6A G23A U47A G58C showed a yeast fitness of at most 0.5. G6A C49U G63A gave a yeast fitness of 0.688. G6A G9C U19C C24U U54C showed a yeast fitness of at most 0.5. G6A G10C A20C U28C A36U showed a yeast fitness of 0.695. G6A G50U gave a yeast fitness of 0.826. G6A G50A gave a yeast fitness of 0.841. G6A G50C showed a yeast fitness of 0.629. Work on G6A G17C U35A G39A C55G C60U G67C yielded a yeast fitness of at most 0.5. Work on G6A C24U C55G A70U yielded a yeast fitness of 0.624. G6A C60G G67A gave a yeast fitness of 0.53. G6A C22U A42C showed a yeast fitness of 0.605. Work on G6A C11G U35A A37U U53A A65G yielded a yeast fitness of at most 0.5. G6A U8A C24U A40U gave a yeast fitness of 0.684. In the case of G6A G25C A65U, the yeast fitness is reported as 0.663. For G6A C27G A42C, the yeast fitness was at most 0.5. G6A G12C U16C C31U G52C A70G gave a yeast fitness of 0.651. In the case of G6A G50A U53G A69G, the yeast fitness is reported as at most 0.5. In the case of G6A C24U A65U, the yeast fitness is reported as at most 0.5. Work on G6A G38A A40C G56A C60U C61G yielded a yeast fitness of at most 0.5. With G6A C11G C22G U54A the yeast fitness was at most 0.5. With G6A U8C A70U the yeast fitness was 0.57. For G6A G9C G23A U26C A40U A42U, the yeast fitness was at most 0.5. With G6A C24G G50A the yeast fitness was at most 0.5. For G6A C11U C22G U47A C60U, the yeast fitness was at most 0.5. In the case of G6A G41A, the yeast fitness is reported as 0.822. G6A G25A A69U gave a yeast fitness of 0.68. For G6A C30G C60G G68A, the yeast fitness was at most 0.5. For G6A G17C C31G G50U U53A, the yeast fitness was 0.559. In the case of G6A C34G, the yeast fitness is reported as 0.569. Work on G6A C34A yielded a yeast fitness of 0.739. In the case of G6A G41A A42C G50C A70G, the yeast fitness is reported as 0.543. For G6A C31G C55U, the yeast fitness was 0.537. Work on G6A C46U G50A C61G yielded a yeast fitness of at most 0.5. G6A G9C C29U C55G showed a yeast fitness of at most 0.5. Variant G6A C30A has a yeast fitness of 0.845. G6A C30U showed a yeast fitness of 0.742. G6A G9C A42U gave a yeast fitness of at most 0.5. With G6A C29A C30G C61U A70G the yeast fitness was at most 0.5. G6A G12C U16C A21U gave a yeast fitness of 0.532. Work on G6A C22G C31U yielded a yeast fitness of 0.771. For G6A C31A U47C G67A, the yeast fitness was at most 0.5. G6A C33A G58A A65C G67A gave a yeast fitness of at most 0.5. G6A C22G G52C G58C A65U gave a yeast fitness of at most 0.5. G6A G10C C29U showed a yeast fitness of at most 0.5. G6A C24G U35A G48C gave a yeast fitness of 0.54. Variant G6A G41A G51C has a yeast fitness of at most 0.5. With G6A C34G C61G the yeast fitness was 0.538. G6A C34G A37G U64C gave a yeast fitness of at most 0.5. G6A C22U gave a yeast fitness of 0.757. Work on G6A C11U U13C A70G yielded a yeast fitness of at most 0.5. With G6A C31G A43C C49A U54C the yeast fitness was at most 0.5. Variant G6A C24G C31G has a yeast fitness of 0.527. G6A C22G U47A G67U A70C showed a yeast fitness of at most 0.5. In the case of G6A C27G C46U C60A C66G G68C, the yeast fitness is reported as at most 0.5. In the case of G6A G17C A37C, the yeast fitness is reported as 0.634. G6A G39A A65C gave a yeast fitness of 0.605. G6A G68C showed a yeast fitness of 0.754. Work on G6A G12C U16A yielded a yeast fitness of 0.799. G6A C66G gave a yeast fitness of 0.683. In the case of G6A C66A, the yeast fitness is reported as 0.879. Work on G6A C11U U26A C33A A43G yielded a yeast fitness of at most 0.5. With G6A C22A U35A C49G G63C the yeast fitness was at most 0.5. With G6A C22G U54G A69U the yeast fitness was at most 0.5. Work on G6A C22G A42C C62U yielded a yeast fitness of at most 0.5. With G6A G25A C34A G58A the yeast fitness was at most 0.5. In the case of G6A C31G C49A G68C, the yeast fitness is reported as 0.536. Work on G6A G12A G41A A65U yielded a yeast fitness of 0.547. Variant G6A C22U C33A C55U C61A has a yeast fitness of at most 0.5. With G6A G18C A37C the yeast fitness was at most 0.5. G6A G39C A45G showed a yeast fitness of at most 0.5. Work on G6A C34A A37C A40U yielded a yeast fitness of at most 0.5. Variant G6A G67A has a yeast fitness of 0.872. With G6A G23C C49G G50A U53G A57G the yeast fitness was at most 0.5. With G6A G10C G63A the yeast fitness was at most 0.5. G6A C22G U35C C55G showed a yeast fitness of at most 0.5. G6A G9C C11G C34U gave a yeast fitness of at most 0.5. Variant G6A C11U U13C A43G G52A G67A has a yeast fitness of at most 0.5. With G6A C27A G50A A69U the yeast fitness was 0.542. With G6A G51A C60G the yeast fitness was at most 0.5. In the case of G6A C27U C29A G58C, the yeast fitness is reported as at most 0.5. Work on G6A C27U C31G A43C C49G G52C U59A yielded a yeast fitness of at most 0.5. G6A G12C C49G gave a yeast fitness of at most 0.5. Work on G6A C61A yielded a yeast fitness of 0.66. G6A C61U gave a yeast fitness of 0.902. In the case of G6A C24U A57C G68U A69C, the yeast fitness is reported as at most 0.5. Work on G6A G17A yielded a yeast fitness of 0.633. With G6A G17C the yeast fitness was 0.744. In the case of G6A C30U G63A G67A, the yeast fitness is reported as at most 0.5. With G6A U7A U26C C34G G63A the yeast fitness was at most 0.5. Variant G6A G12A A57U has a yeast fitness of at most 0.5. With G6A C30U G67A the yeast fitness was 0.586. In the case of G6A C27A A36G, the yeast fitness is reported as at most 0.5. With G6A C30U C49A the yeast fitness was at most 0.5. Work on G6A C24U U47C yielded a yeast fitness of 0.751. In the case of G6A C11U C30U G67A, the yeast fitness is reported as at most 0.5. With G6A C11U A40G the yeast fitness was at most 0.5. G6A U8C A15G A20U A45U U64C showed a yeast fitness of at most 0.5. Work on G6A C11A G52U yielded a yeast fitness of at most 0.5. In the case of G6A C11A C66A, the yeast fitness is reported as at most 0.5. For G6A C30U U35A A37G G38C U47A, the yeast fitness was at most 0.5. For G6A C11U C34G G58A, the yeast fitness was 0.724. In the case of G6A C31U A43U C55A, the yeast fitness is reported as at most 0.5. Work on G6A C24U A45C C61G yielded a yeast fitness of at most 0.5. G6A C27U C30U showed a yeast fitness of 0.596. With G6A C29U U47A G51A A57G the yeast fitness was at most 0.5. G6A C24G gave a yeast fitness of 0.625. Variant G6A C60G has a yeast fitness of 0.601. Variant G6A C60U has a yeast fitness of 0.675. G6A C11U U13C C27G A69C gave a yeast fitness of 0.541. G6A G9C A21C C30U A45U gave a yeast fitness of at most 0.5. G6A G17A U19G gave a yeast fitness of 0.512. Work on G6A C29G A37U G56C G67C yielded a yeast fitness of at most 0.5. With G6A C34G G52C A65U the yeast fitness was at most 0.5. For G6A C24U C29G C66U, the yeast fitness was at most 0.5. G6A C29G C30A U64G A69C gave a yeast fitness of at most 0.5. Variant G6A G58A has a yeast fitness of 0.902. In the case of G6A G58C, the yeast fitness is reported as 1.08. Variant G6A C33G C34G C61A has a yeast fitness of 0.548. G6A C31A U59C A70U showed a yeast fitness of at most 0.5. In the case of G6A G10C U54C, the yeast fitness is reported as at most 0.5. With G6A C34G C62U G68A the yeast fitness was at most 0.5. For G6A C31A U47G C62A, the yeast fitness was at most 0.5. With G6A C27U A42U C62U the yeast fitness was at most 0.5. G6A G38C C66U gave a yeast fitness of 0.532. With G6A C29A C62A the yeast fitness was at most 0.5. In the case of G6A G44U C66U, the yeast fitness is reported as 0.601. Work on G6A G41A C62U yielded a yeast fitness of 0.619. Work on G6A G23C C61U yielded a yeast fitness of at most 0.5. With G6A C24U G48C the yeast fitness was 0.618. G6A C31G A43C C49A U54C C60G gave a yeast fitness of at most 0.5. G6A C33U C49A G58C A69U showed a yeast fitness of at most 0.5. For G6A C11U C24U, the yeast fitness was at most 0.5. Variant G6A C30U A42C G48C has a yeast fitness of at most 0.5. With G6A C49U C55U the yeast fitness was 0.561. For G6A G9C A21C C30U, the yeast fitness was at most 0.5. G6A G9C C11G C34U A57G gave a yeast fitness of 0.54. G6A C31A G68A showed a yeast fitness of at most 0.5. G6A G9C G44C G67A gave a yeast fitness of 0.649. G6A C66A A69C gave a yeast fitness of 0.565. Variant G6A G17C C31A A36U C55G G63A has a yeast fitness of at most 0.5. G6A C33U A43G showed a yeast fitness of at most 0.5. G6A G12A C33G U54A U59A G67A gave a yeast fitness of at most 0.5.
